In ChEMBL document CHEMBL3407351, “Pyrido-imidazodiazepinones as a new class of reversible inhibitors of human kallikrein 7” (Eur J Med Chem, 2015):
The source made the active and inactive calls. The rule behind the calls is not given here.

What was measured:
Kallikrein-7 [1] = target: T1, Kallikrein-7 (Homo sapiens, UniProt P49862); assay: Inhibition of human KLK7 using Suc-Leu-Leu-Val-Tyr-AMC as substrate after 15 mins by fluorescence assay
Method in brief: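 Recombinant KLK7 at 7.6 nM, final, with 40 µM Suc-LLVY-AMC in pH 8.0 buffer of 50 mM Tris-HCl, 0.01% Tween 20, 1 M NaCl, 2% DMSO. Enzyme preincubated 15 min with compound, then hydrolysis followed for 15 min at 37 °C, ex 360 / em 460 nm. Run in triplicate. Initial rates taken relative to untreated enzyme; IC50 fitted to hyperbolic or Hill equation.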
Target sequence in this assay (P49862 whole entry): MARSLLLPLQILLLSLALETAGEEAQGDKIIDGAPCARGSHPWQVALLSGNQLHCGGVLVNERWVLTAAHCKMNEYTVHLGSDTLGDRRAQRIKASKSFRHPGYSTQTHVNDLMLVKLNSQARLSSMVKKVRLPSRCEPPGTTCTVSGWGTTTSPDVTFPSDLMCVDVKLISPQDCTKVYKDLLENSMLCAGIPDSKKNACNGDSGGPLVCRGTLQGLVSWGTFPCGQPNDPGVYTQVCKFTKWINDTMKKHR

Kallikrein-7 [2] = target: T1, Kallikrein-7; assay: Inhibition of human KLK7 using Suc-Leu-Leu-Val-Tyr-AMC as substrate at 50 uM after 15 mins by fluorescence assay relative to control
Target sequence in this assay (P49862 30-253 limits assumed): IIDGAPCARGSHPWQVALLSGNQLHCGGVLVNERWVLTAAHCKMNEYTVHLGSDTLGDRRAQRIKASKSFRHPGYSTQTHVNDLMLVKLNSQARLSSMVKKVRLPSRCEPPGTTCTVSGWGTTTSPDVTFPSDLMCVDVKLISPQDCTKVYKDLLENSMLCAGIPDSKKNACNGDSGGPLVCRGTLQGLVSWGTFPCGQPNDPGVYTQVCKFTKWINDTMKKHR

Kallikrein-7 [3] = target: T1, Kallikrein-7; assay: Competitive inhibition of human KLK7 using Suc-Leu-Leu-Val-Tyr-AMC as substrate by Lineweaver-Burk plot analysis
Target sequence in this assay (P49862 whole entry): as the sequence (P49862 whole entry) above

[4] = target: Kallikrein-5 (Homo sapiens) (UniProt Q9Y337); assay: Inhibition of human KLK5 using Boc-Val-Pro-Arg-AMC as substrate at 50 uM after 15 mins by fluorescence assay
Method in brief: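 KLK5 at 0.6 nM, final, with 100 µM Boc-VPR-AMC in pH 8.0 buffer of 50 mM Tris-HCl, 0.01% Tween 20, 150 mM NaCl, 2% DMSO. Compound at 50 µM preincubated 15 min with enzyme. Fluorescence then read 15 min at 37 °C, ex 360 / em 460 nm. Inhibition taken from initial rates versus untreated control.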

[5] = target: T2, Kallikrein-8 (Homo sapiens) (UniProt O60259); assay: Inhibition of human KLK8 using Boc-Val-Pro-Arg-AMC as substrate at 50 uM after 15 mins by fluorescence assay
T2 sequence (whole entry): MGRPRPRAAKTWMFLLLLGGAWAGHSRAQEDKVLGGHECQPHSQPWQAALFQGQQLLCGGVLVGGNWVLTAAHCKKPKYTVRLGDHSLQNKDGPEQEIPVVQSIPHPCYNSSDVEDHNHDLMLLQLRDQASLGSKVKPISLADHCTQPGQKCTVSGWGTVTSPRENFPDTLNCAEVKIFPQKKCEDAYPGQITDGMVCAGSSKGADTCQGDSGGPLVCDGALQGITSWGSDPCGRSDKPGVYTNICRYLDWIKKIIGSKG
Method in brief: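 KLK8 at 1 nM, final, with 100 µM Boc-VPR-AMC in pH 8.0 Tris-HCl buffer containing 0.01% Tween 20 and 2% DMSO. Compound at 50 µM preincubated with enzyme 15 min. Substrate hydrolysis then monitored 15 min at 37 °C, ex 360 / em 460 nm. Initial rates compared with the untreated enzyme.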

[6] = target: T3, Kallikrein-14 (Homo sapiens) (UniProt Q9P0G3); assay: Inhibition of human KLK14 using Boc-Val-Pro-Arg-AMC as substrate at 50 uM after 15 mins by fluorescence assay
T3 sequence (whole entry): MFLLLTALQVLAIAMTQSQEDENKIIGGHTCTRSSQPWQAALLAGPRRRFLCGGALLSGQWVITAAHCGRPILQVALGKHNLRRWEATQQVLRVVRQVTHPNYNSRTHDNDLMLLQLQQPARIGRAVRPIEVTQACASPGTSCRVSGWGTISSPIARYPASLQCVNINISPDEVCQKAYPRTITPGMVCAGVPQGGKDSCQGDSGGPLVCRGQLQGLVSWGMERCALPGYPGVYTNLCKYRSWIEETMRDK
Method in brief: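 KLK14 at 0.2 nM, final, with 10 µM Boc-VPR-AMC in pH 8.0 buffer of 50 mM Tris-HCl, 0.01% Tween 20, 1 M NaCl, 2% DMSO. Compound at 50 µM preincubated 15 min with enzyme. Fluorescence then read 15 min at 37 °C, ex 360 / em 460 nm. Percent inhibition taken from initial rates relative to control.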

Kallikrein-7 [7] = target: T1, Kallikrein-7; assay: Reversible inhibition of human KLK7 using Suc-Leu-Leu-Val-Tyr-AMC as substrate at 50 uM preincubated for 15 mins followed by 40 fold dilution by fluorescence assay
Method in brief: (§1)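 KLK7 preincubated with inhibitor, 50 µM where stated, for 15 and 60 min at pH 8.0 and 37 °C. Mixture then diluted 40-fold into buffer holding Suc-LLVY-AMC under the routine KLK7 conditions. Residual activity read fluorimetrically, ex 360 / em 460 nm, and compared with the uninhibited enzyme.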
Target sequence in this assay (P49862 30-253 limits assumed): as the sequence (P49862 30-253 limits assumed) above

HeLa = assay: Cytotoxicity against human HeLa cells assessed as cell death after 48 to 72 hrs by XTT assay; type: functional, cell-based
Method in brief: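 Cells seeded at 5000/well in DMEM with 10% FBS, penicillin and streptomycin, 37 °C, 5% CO2. Compounds in DMSO added 20 h later, final DMSO 1%; screened at 100 µM, then over a concentration range, at least three wells per condition. Absorbance read at 485 nm after 3 h, viability given relative to DMSO controls, EC50 taken as 50% cell death.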

[8] = Cytotoxicity against human PC3 cells assessed as cell death after 48 to 72 hrs by XTT assay; type: functional, cell-based, PC-3
Method in brief: (§2)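 Cells seeded at 5000 per well in DMEM with 10% FBS, penicillin and streptomycin (100 µg/mL each), 37°C, 5% CO2. Compound in DMSO added 20 h after seeding, 1% DMSO final, DMSO-only controls. At least three wells per condition. Viability relative to DMSO; EC50 = concentration giving 50% cell death.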

SW-620 = assay: Cytotoxicity against human SW620 cells assessed as cell death after 48 to 72 hrs by XTT assay; type: functional, cell-based; method in brief: as §2
Kallikrein-7 [9] = target: T1, Kallikrein-7; assay: Reversible inhibition of human KLK7 using Suc-Leu-Leu-Val-Tyr-AMC as substrate preincubated for 15 to 60 mins followed by 40 fold dilution by fluorescence assay; method in brief: as §1
Target sequence in this assay (P49862 30-253 limits assumed): as above

[10] = Homo sapiens, HeLa, read-out: EC50

Chain of Kallikrein-5 (Homo sapiens) (Q9Y337 whole entry): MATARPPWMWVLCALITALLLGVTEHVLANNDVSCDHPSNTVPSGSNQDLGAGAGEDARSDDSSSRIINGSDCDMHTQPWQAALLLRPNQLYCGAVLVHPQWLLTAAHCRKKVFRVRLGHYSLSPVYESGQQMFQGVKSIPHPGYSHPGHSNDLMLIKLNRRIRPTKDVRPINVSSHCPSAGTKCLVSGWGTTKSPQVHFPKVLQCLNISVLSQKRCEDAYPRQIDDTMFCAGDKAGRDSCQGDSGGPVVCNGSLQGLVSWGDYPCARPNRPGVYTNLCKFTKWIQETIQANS

With `Cc1ccccc1C(=O)N[C@@H](Cc1ccccc1)C(=O)c1c(N)nc2ccccn12` the IC50 (Kallikrein-7 [1]) was 135 µM.

`Cc1ccccc1C1=Nc2nc3ccccn3c2C(=O)[C@@H](Cc2ccccc2)N1` gave an IC50 (Kallikrein-7 [1]) of 95.9 µM.

`Nc1nc2ccccn2c1C(=O)[C@H](Cc1ccccc1)NC(=O)c1ccncc1` gave an inhibition (Kallikrein-7 [2]) of less than 30%.

`O=C1c2c(nc3ccccn23)N=C(c2ccccc2)N[C@H]1Cc1ccccc1` showed an inhibition (Kallikrein-7 [2]) of less than 30%.

For `Nc1nc2ccccn2c1C(=O)[C@H](Cc1ccccc1)NC(=O)Cc1ccccc1`, the IC50 (Kallikrein-7 [1]) was 149 µM.

For `COc1ccc(C2=Nc3nc4ccccn4c3C(=O)[C@H](Cc3ccccc3)N2)cc1OC`, the IC50 (Kallikrein-7 [1]) was 33.5 µM, the Ki (Kallikrein-7 [3]) was 27 µM and the inhibition [4] was “inactive”. For the same molecule, the inhibition [5] was “inactive”, the inhibition [6] was “inactive” and the inhibition (Kallikrein-7 [7]) was “Active”. For the same molecule, the EC50 (HeLa; [10]) was 24.3 µM, the EC50 ([8]; Homo sapiens, PC-3, read-out: EC50) was 64.8 µM and the EC50 (SW-620; sw-620) was “Not Active”.

In the case of `O=C1c2c(nc3ccccn23)N=C(c2cccnc2)N[C@H]1Cc1ccccc1`, the inhibition (Kallikrein-7 [2]) is reported as less than 30%.

With `O=C1c2c(nc3ccccn23)N=C(c2ccc([N+](=O)[O-])cc2)N[C@H]1Cc1ccccc1` the inhibition (Kallikrein-7 [2]) was less than 30%.

`CC(C)CC1=Nc2nc3ccccn3c2C(=O)[C@H](Cc2ccccc2)N1` gave an inhibition (Kallikrein-7 [2]) of less than 30%.

Molecule `COc1ccc(C2=Nc3nc4ccccn4c3C(=O)[C@H](C)N2)cc1OC` has an inhibition (Kallikrein-7 [2]) of less than 30%.

`COc1ccc(C2=Nc3nc4ccccn4c3C(=O)[C@H](Cc3ccccc3)N2C)cc1OC` showed an inhibition (Kallikrein-7 [2]) of less than 30%.

Work on `Nc1nc2ccccn2c1C(=O)[C@H](Cc1ccccc1)NC(=O)c1ccccn1` yielded an inhibition (Kallikrein-7 [2]) of less than 30%.

Work on `COc1ccc(C2=Nc3nc4ccccn4c3C(=O)[C@H](CO)N2)cc1OC` yielded an inhibition (Kallikrein-7 [2]) of less than 30%.

`O=C1Nc2nc3ccccn3c2C(=O)[C@H](Cc2ccccc2)N1` showed an inhibition (Kallikrein-7 [2]) of less than 30%.

With `Cc1ccc(C2=Nc3nc4ccccn4c3C(=O)[C@H](Cc3ccccc3)N2)cc1` the IC50 (Kallikrein-7 [1]) was 68 µM.

`COc1ccc(C2=Nc3nc4ccccn4c3C(=O)[C@H](Cc3ccccc3)N2)cc1` showed an IC50 (Kallikrein-7 [1]) of 72 µM.

In the case of `Cc1ccccc1C1=Nc2nc3ccccn3c2C(=O)[C@H](Cc2ccccc2)N1`, the inhibition (Kallikrein-7 [2]) is reported as greater than 30%, the IC50 (Kallikrein-7 [1]) is reported as 57 µM and the inhibition (Kallikrein-7 [9]) is reported as “Active”. For the same molecule, the Ki (Kallikrein-7 [3]) was 50.6 µM, the inhibition [4] was “inactive” and the inhibition [5] was “inactive”. The inhibition [6] was “inactive”.

Work on `COc1ccccc1C1=Nc2nc3ccccn3c2C(=O)[C@H](Cc2ccccc2)N1` yielded an inhibition (Kallikrein-7 [2]) of less than 30%.

With `Cc1ccccc1C1=Nc2nc3ccccn3c2C(=O)[C@H](C)N1` the inhibition (Kallikrein-7 [2]) was less than 30%.

For `O=C1c2c(nc3ccccn23)N=C(c2ccccc2O)N[C@H]1Cc1ccccc1`, the inhibition (Kallikrein-7 [2]) was less than 30%.

Work on `Cc1ccccc1C1=Nc2nc3ccccn3c2C(=O)[C@H](COCc2ccccc2)N1` yielded an inhibition (Kallikrein-7 [2]) of less than 30%.

Molecule `Nc1nc2ccccn2c1C(=O)[C@H](Cc1ccccc1)NC(=O)c1ccccc1` has an inhibition (Kallikrein-7 [2]) of less than 30%.

Molecule `O=C1c2c(nc3ccccn23)N=C(c2ccc(Br)cc2)N[C@H]1Cc1ccccc1` has an inhibition (Kallikrein-7 [2]) of less than 30%.

For `COc1ccc(C2=Nc3nc4ccccn4c3C(=O)[C@H](COCc3ccccc3)N2)cc1OC`, the inhibition (Kallikrein-7 [2]) was less than 30%.

For `O=C1c2c(nc3ccccn23)N=C(c2cccc(O)c2)N[C@H]1Cc1ccccc1`, the IC50 (Kallikrein-7 [1]) was 125 µM.

`Nc1nc2ccccn2c1C(=O)[C@H](Cc1ccccc1)NC(=O)CCc1ccccc1` gave an inhibition (Kallikrein-7 [2]) of less than 30%.

For `COc1ccc(C2=Nc3nc4ccccn4c3C(=O)[C@H](Cc3ccc(OCc4ccccc4)cc3)N2)cc1OC`, the inhibition (Kallikrein-7 [2]) was less than 30%.

`COc1ccc(C2=Nc3nc4ccccn4c3C(O)[C@H](Cc3ccccc3)N2)cc1OC` (some centres not stated) gave an inhibition (Kallikrein-7 [2]) of less than 30%.

Molecule `Cc1cccc(C2=Nc3nc4ccccn4c3C(=O)[C@H](Cc3ccccc3)N2)c1` has an inhibition (Kallikrein-7 [2]) of less than 30%.

With `Nc1nc2ccccn2c1C(=O)[C@H](Cc1ccccc1)NC(=O)c1ccc[nH]1` the inhibition (Kallikrein-7 [2]) was less than 30%.

For `O=C1c2c(nc3ccccn23)N=C(c2cc(O)ccc2O)N[C@H]1Cc1ccccc1`, the inhibition (Kallikrein-7 [2]) was less than 30%.

In the case of `Nc1nc2ccccn2c1C(=O)[C@H](Cc1ccccc1)NC(=O)/C=C/c1ccccc1`, the inhibition (Kallikrein-7 [2]) is reported as less than 30%.

With `COc1cc(C2=Nc3nc4ccccn4c3C(=O)[C@H](Cc3ccccc3)N2)cc(OC)c1OC` the IC50 (Kallikrein-7 [1]) was 55.7 µM, the EC50 (HeLa; [10]) was 53.8 µM and the EC50 ([8]; pc-3) was “Not Active”. The EC50 (SW-620; sw-620) was “Not Active”.

In the case of `COc1ccc(C(=O)N[C@@H](Cc2ccccc2)C(=O)c2c(N)nc3ccccn23)cc1OC`, the inhibition (Kallikrein-7 [2]) is reported as less than 30%.

`Cc1ccccc1C1=Nc2nc3ccccn3c2C(=O)[C@H](Cc2cccc3ccccc23)N1` gave an inhibition (Kallikrein-7 [2]) of less than 30%.

In the case of `Cc1ccc(C2=Nc3nc4ccccn4c3C(=O)[C@H](Cc3ccccc3)N2)c(C)c1`, the IC50 (Kallikrein-7 [1]) is reported as 83.9 µM, the EC50 (HeLa; hela) is reported as “Not Active” and the EC50 ([8]; pc-3) is reported as “Not Active”. It also gave an EC50 (SW-620; Homo sapiens, SW-620, read-out: EC50) of 67.8 µM.

In the case of `COc1cccc(C2=Nc3nc4ccccn4c3C(=O)[C@H](Cc3ccccc3)N2)c1`, the inhibition (Kallikrein-7 [2]) is reported as less than 30%.

In the case of `COc1ccc(OC)c(C2=Nc3nc4ccccn4c3C(=O)[C@H](Cc3ccccc3)N2)c1`, the IC50 (Kallikrein-7 [1]) is reported as 80.9 µM, the EC50 (HeLa; [10]) is reported as 40 µM and the EC50 ([8]; pc-3) is reported as “Not Active”. For the same molecule, the EC50 (SW-620; sw-620) was “Not Active”.

For `COc1ccc(C2=Nc3nc4ccccn4c3C(=O)[C@H](Cc3ccc(O)cc3)N2)cc1OC`, the inhibition (Kallikrein-7 [2]) was less than 30%.
